Assay [1] concerns the target T1, DNA topoisomerase 1 (Homo sapiens) (UniProt P11387).
T1 sequence (whole entry): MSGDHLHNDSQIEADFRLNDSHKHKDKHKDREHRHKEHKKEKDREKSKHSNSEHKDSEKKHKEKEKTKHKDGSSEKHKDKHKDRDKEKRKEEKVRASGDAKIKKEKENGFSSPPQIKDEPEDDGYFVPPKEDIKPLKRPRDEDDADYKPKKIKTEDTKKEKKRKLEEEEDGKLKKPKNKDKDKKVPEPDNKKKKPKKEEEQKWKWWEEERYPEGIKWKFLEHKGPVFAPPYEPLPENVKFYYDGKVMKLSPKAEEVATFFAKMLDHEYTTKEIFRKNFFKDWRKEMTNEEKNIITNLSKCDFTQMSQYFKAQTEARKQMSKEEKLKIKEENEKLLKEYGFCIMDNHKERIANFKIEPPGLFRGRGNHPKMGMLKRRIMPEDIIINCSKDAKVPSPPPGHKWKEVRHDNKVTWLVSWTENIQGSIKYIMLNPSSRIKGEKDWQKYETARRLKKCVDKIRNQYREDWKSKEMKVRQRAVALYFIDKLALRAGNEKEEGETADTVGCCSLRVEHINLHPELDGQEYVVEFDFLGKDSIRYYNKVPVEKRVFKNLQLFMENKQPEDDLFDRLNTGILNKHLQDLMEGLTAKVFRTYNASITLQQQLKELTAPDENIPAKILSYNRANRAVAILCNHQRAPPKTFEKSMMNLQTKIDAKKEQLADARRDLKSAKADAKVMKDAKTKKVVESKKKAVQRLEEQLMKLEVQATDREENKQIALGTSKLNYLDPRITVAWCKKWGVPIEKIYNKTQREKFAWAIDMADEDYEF
Kind of assay: Inhibition of human recombinant topoisomerase-1-mediated 117bp DNA oligonucleotide cleavage at 10 uM by PAGE. The method in brief:
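About 2 nM of it is incubated with recombinant Top1 in 10 mM Tris-HCl pH 7.5, 50 mM KCl, 5 mM MgCl2, 0.1 mM EDTA and 15 μg/mL BSA, with compound, for 20 min at 25 °C. Reactions are stopped with 0.5% SDS, run on 20% denaturing PAGE, and cleavage is scored semiquantitatively (0 to ++++) against 1 μM CPT.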

The next assay relates to UACC-62. Nature of the assay: Antiproliferative activity against human UACC62 cells. Format: functional.
For the next assay, the system named is HCT-116. Kind of assay: Antiproliferative activity against human HCT116 cells. Format: functional.
For the next assay, the system named is HOP-62. Nature of the assay: Antiproliferative activity against human HOP62 cells. Format: functional.
In another assay the test system is SF-539. Kind of assay: Antiproliferative activity against human SF539 cells. The format is functional.
The next assay relates to SN12C. Kind of assay: Antiproliferative activity against human SN12C cells. Format: functional.
The next assay relates to DU-145. Kind of assay: Antiproliferative activity against human DU145 cells. The format is functional.
In a further assay the test system is MDA-MB-435. Kind of assay: Antiproliferative activity against human MDA-MB-435 cells. Format: functional.
In another assay the test system is OVCAR-3. Nature of the assay: Antiproliferative activity against human OVCAR-3 cells. Format: functional.
The test system of a further assay is SR. Kind of assay: Antiproliferative activity against human SR cells. Format: functional.
A further assay relates to NCI-H460. Kind of assay: Antiproliferative activity against human NCI-H460 cells. The format is functional.
For a further assay, the system named is IGROV-1. Kind of assay: Antiproliferative activity against human IGROV1 cells. The format is functional.
Another assay concerns MCF7. Nature of the assay: Antiproliferative activity against human MCF7 cells. The format is functional.
In the next assay the test system is HCC 2998. Kind of assay: Antiproliferative activity against human HCC2998 cells. The format is functional.
The test system of a further assay is COLO 205. Kind of assay: Antiproliferative activity against human COLO205 cells. The format is functional.
In the next assay the test system is CAKI-1. Kind of assay: Antiproliferative activity against human Caki1 cells. The format is functional.
The test system of a further assay is ACHN. Kind of assay: Antiproliferative activity against human ACHN cells. The format is functional.
The next assay concerns U-251. Nature of the assay: Antiproliferative activity against human U251 cells. The format is functional.
The test system of a further assay is SF-295. Nature of the assay: Antiproliferative activity against human SF295 cells. Format: functional.
In a further assay the test system is CCRF-CEM. Nature of the assay: Antiproliferative activity against human CCRF-CEM cells. The format is functional.
In a further assay the test system is MOLT-4. Kind of assay: Antiproliferative activity against human MOLT4 cells. The format is functional.
In another assay the test system is RPMI-8226. Nature of the assay: Antiproliferative activity against human RPMI8226 cells. The format is functional.

The values below come from ChEMBL document CHEMBL1157593, “Structure-based design, synthesis, and biological studies of new anticancer norindenoisoquinoline topoisomerase I inhibitors” (2010).

The structures appear in SMILES notation. Activity calls are given as the source filed them. The calls are words filed in the database; no cut-off is given here.

Consider `COc1cc2cnc3c(c2cc1OC)Cc1c-3cc2c(c1CN1CCN(C)CC1)OCO2`, for which the inhibition result in [1] was “Active”.

As a reminder, the GI50 is the concentration that inhibits growth by half. Consider `CC[C@@]1(O)C(=O)OCc2c1cc1n(c2=O)Cc2cc3ccccc3nc2-1` [CAMPTOTHECIN], for which the GI50 was determined as 10 nM in the assay with UACC-62; 30 nM in the assay on HCT-116; 10 nM in the assay with HOP-62; 10 nM in the assay on SF-539; 20 nM in the assay with SN12C; 10 nM in the assay on DU-145. Besides, growth with MDA-MB-435 was halved (GI50) at 40 nM.

As to `COc1cc2cnc3c(c2cc1OC)Cc1c-3cc2c(c1CN1CCCC1)OCO2`, the GI50 is 6700 nM with UACC-62; 640 nM in the assay with HCT-116; 1200 nM in the assay on HOP-62; 1900 nM in the assay on SF-539; 730 nM in the assay on OVCAR-3; 4400 nM in the assay on SN12C. For the same compound, the GI50 in the assay on DU-145 came to 730 nM; with MDA-MB-435, 2500 nM. Further, the inhibition entry in [1] is “Active”.

Turning to `COc1cc2cnc3c(c2cc1OC)Cc1c-3cc2c(c1CN(C)C)OCO2`, the GI50 in the assay on UACC-62 worked out at 12000 nM; in the assay with HCT-116 it was 1500 nM; in the assay on HOP-62 it was 6700 nM; with SF-539, 14000 nM; in the assay on OVCAR-3 it was 1400 nM; in the assay on SN12C, 13000 nM. Moreover, the results for the GI50 in the assay on DU-145 and in the assay with MDA-MB-435 were 1600 nM and 16000 nM, respectively. Besides, the inhibition result in assay [1] is “Active”.

With `COc1cc2cnc3c(c2cc1OC)Cc1c-3cc2c(c1Cn1ccnc1)OCO2`, the GI50 with UACC-62 was 210 nM; in the assay with HCT-116, 160 nM; in the assay on HOP-62, 350 nM; in the assay with SF-539 it was 280 nM; with OVCAR-3, 210 nM; with SN12C, 600 nM. Further, the GI50 in the assay with DU-145 is 260 nM; in the assay with SR it was 12 nM; in the assay with NCI-H460 it was 130 nM; in the assay with IGROV-1 it was 120 nM; in the assay on MCF7 it was 90 nM; in the assay on HCC 2998, 1100 nM. Also, the GI50 in the assay with COLO 205 turned out to be 510 nM; with CAKI-1, 290 nM; in the assay on ACHN it was 280 nM; with U-251, 160 nM; in the assay with SF-295, 150 nM; in the assay with CCRF-CEM, 37 nM. Also, the GI50 was determined as 60 nM in the assay on MOLT-4 and 41 nM in the assay on RPMI-8226. Further, the inhibition entry in assay [1] is “Active”.

On to `COc1cc2cnc3c(c2cc1OC)Cc1cc2c(cc1-3)OCO2`, for which the GI50 with UACC-62 was below 10 nM; in the assay with HCT-116, above 100000 nM; with HOP-62 it was 72 nM; in the assay with SF-539, below 10 nM; with SN12C, above 100000 nM; in the assay with DU-145, 28 nM. Also, the concentration for 50% growth inhibition (GI50) with MDA-MB-435 was below 10 nM. Further, the inhibition entry in [1] is “Active”.

Take `COc1cc2cnc3c(c2cc1OC)Cc1c-3cc2c(c1CN(C)CCN(C)C)OCO2`: the GI50 is 730 nM in the assay on UACC-62; 1900 nM in the assay on HCT-116; 1500 nM with HOP-62; 11000 nM in the assay with SF-539; 7400 nM in the assay on OVCAR-3; above 100000 nM with SN12C. In the assay on DU-145, this compound had a GI50 of 3400 nM. The inhibition result in assay [1] is “Active”.

Turning to `COc1cc2c3c(n(C)c(=O)c2cc1OC)-c1cc2c(cc1C3=O)OCO2`, the GI50 with UACC-62 worked out at 4200 nM; with HCT-116, 35000 nM; in the assay with HOP-62, 1300 nM; with SF-539 it was 41000 nM; with SN12C, 68000 nM; with DU-145 it was 37000 nM. This compound had a GI50 with MDA-MB-435 of 96000 nM. For the same compound, the inhibition result in [1] was “Active”.

With `COc1cc2cnc3c(c2cc1OC)Cc1c-3cc2c(c1C)OCO2`, the GI50 is 700 nM in the assay with UACC-62; 890 nM in the assay on HCT-116; 7300 nM in the assay on HOP-62; 4600 nM in the assay on SF-539; 5800 nM with OVCAR-3; above 100000 nM in the assay on SN12C. Also, the GI50 in the assay with DU-145 and in the assay with MDA-MB-435 was above 100000 nM throughout. In [1], the inhibition result is “Active”.

As for `COc1cc2cnc3c(c2cc1OC)Cc1c-3cc2c(c1CN1CCOCC1)OCO2`, the GI50 in the assay with UACC-62 was determined as 100000 nM; in the assay on HCT-116, 1400 nM; in the assay with HOP-62 it was 2100 nM; with SF-539, 1800 nM; in the assay on OVCAR-3 it was 1700 nM; with SN12C, 2300 nM. Growth in the assay on DU-145 was halved (GI50) at 1900 nM.
